# Measurements published in ChEMBL document CHEMBL4014344, “Discovery of the Soluble Guanylate Cyclase Stimulator Vericiguat (BAY 1021189) for the Treatment of Chronic Heart Failure” (J Med Chem, 2017).
# pIC50: −log10 of the molar value.
# Key:
# [1] = target: T1, Guanylate cyclase soluble subunit alpha-1 (Rattus norvegicus) (UniProt P19686); experiment: Stimulation of rat recombinant sGCalpha1 subunit expressed in CHO cells using alpha-[32P]GTP as substrate assessed as >=3 fold increase in [32P]cGMP formation after 10 mins by radioimmunoassay; format: cell-based
# T1 sequence (whole entry): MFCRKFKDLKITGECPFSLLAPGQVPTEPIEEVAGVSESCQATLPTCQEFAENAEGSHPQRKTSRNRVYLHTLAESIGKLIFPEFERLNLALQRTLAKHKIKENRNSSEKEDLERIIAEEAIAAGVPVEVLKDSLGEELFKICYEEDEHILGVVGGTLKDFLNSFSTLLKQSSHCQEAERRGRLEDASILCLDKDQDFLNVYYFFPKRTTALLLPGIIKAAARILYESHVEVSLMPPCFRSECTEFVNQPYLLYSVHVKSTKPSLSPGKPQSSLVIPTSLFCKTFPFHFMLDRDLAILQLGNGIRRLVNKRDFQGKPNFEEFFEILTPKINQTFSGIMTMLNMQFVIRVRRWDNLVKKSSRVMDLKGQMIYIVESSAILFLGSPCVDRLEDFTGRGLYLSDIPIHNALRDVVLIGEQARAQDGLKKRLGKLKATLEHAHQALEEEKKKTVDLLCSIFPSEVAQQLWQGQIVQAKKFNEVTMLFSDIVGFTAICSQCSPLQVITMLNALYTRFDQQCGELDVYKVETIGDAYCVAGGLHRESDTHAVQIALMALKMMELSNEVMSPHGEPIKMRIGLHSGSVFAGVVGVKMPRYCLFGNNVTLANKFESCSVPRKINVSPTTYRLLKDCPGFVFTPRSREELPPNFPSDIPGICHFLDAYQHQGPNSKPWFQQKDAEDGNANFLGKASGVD
# [2] = Clearance in rat hepatocytes at 1 uM up to 90 mins by LC-MS/MS analysis; format: ADME, cell-based, Hepatocyte
# Summary of the method: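 Rat hepatocytes at 1 × 10^6 viable cells/mL (trypan blue-corrected) in Williams' medium E, 1 μM substrate, MeCN ≤1%, 37 °C, pH 7.4. Sampled at 2−90 min, quenched with MeCN, analysed by LC-MS/MS.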
# [3] = Apparent permeability across apical to basolateral side in human Caco2 cells at 2 uM after 2 hrs by LC-MS analysis; format: ADME, cell-based; conditions: Caco-2
# Summary of the method: (§1)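 Caco-2 cells grown 14−16 d on inserts. Compound dissolved in DMSO and diluted to final 2 μM in HBSS with glucose (19.9 mM) and HEPES (9.8 mM). Added apically (A−B) or basolaterally, incubated 2 h at 37 °C. Both compartments analysed by LC-MS to calculate Papp. Efflux ratio = Papp B−A/Papp A−B. Lucifer yellow monolayer integrity check.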
# [4] = Efflux ratio of apparent permeability in human Caco2 cells; format: ADME, cell-based; conditions: Caco-2; summary of the method: as §1
# [5] = Clearance in iv dosed Wistar rat blood after 24 hrs by LC-MS analysis; format: ADME, organism-based; conditions: whole blood
# Summary of the method: (§2)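 Male Wistar rats and female beagle dogs. iv in plasma/DMSO (rat) or H2O/PEG 400/EtOH (dog). Oral gavage in H2O/PEG 400/EtOH for both. Rats jugular-catheterised ≥1 d before dosing. Usually >10 blood samples, at least two after 24 h. Plasma quantified by LC-MS with internal standard. CL, t1/2, Vss and F calculated from plasma curves. Blood clearance via blood/plasma ratio (20 min blood incubation).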
# [6] = Plasma clearance in iv dosed Beagle dog after 24 hrs by LC-MS analysis; format: ADME, organism-based, Canis lupus familiaris
# Summary of the method: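 Female beagle dogs were dosed iv in an H2O/PEG 400/EtOH formulation. Blood was collected into heparinized tubes, and plasma was obtained by centrifugation at 1000g and stored at −20 °C if needed. Drug was quantified by LC-MS (selected ion monitoring or high-resolution) against an internal standard. Clearance was calculated from the plasma concentration–time course.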
# [7] = Volume of distribution at steady state in iv dosed Wistar rat after 24 hrs by LC-MS analysis; format: ADME, organism-based; conditions: in vivo, read-out: Vdss; summary of the method: as §2
# [8] = Terminal half life in iv dosed Wistar rat blood after 24 hrs by LC-MS analysis; format: ADME, organism-based; conditions: whole blood, read-out: beta t1/2 (converted); summary of the method: as §2
# [9] = Terminal half life in iv dosed Beagle dog blood after 24 hrs by LC-MS analysis; format: ADME, organism-based, Canis lupus familiaris; conditions: whole blood, read-out: beta t1/2 (converted); summary of the method: as §2
# [10] = Oral bioavailability in Wistar rat administered via oral gavage after 24 hrs by LC-MS analysis; format: ADME, organism-based; conditions: in vivo; summary of the method: as §2
# [11] = Volume of distribution at steady state in iv dosed Beagle dog after 24 hrs by LC-MS analysis; format: ADME, organism-based, Canis lupus familiaris; conditions: in vivo, read-out: Vdss; summary of the method: as §2
# [12] = Oral bioavailability in Beagle dog administered via oral gavage after 24 hrs by LC-MS analysis; format: ADME, organism-based, Canis lupus familiaris; conditions: in vivo; summary of the method: as §2
# [13] = Clearance in iv dosed Beagle dog blood after 24 hrs by LC-MS analysis; format: ADME, organism-based, Canis lupus familiaris; conditions: whole blood; summary of the method: as §2
# [14] = tested on: Saphenous artery; experiment: Vasorelaxant activity in normal Chinchilla rabbit saphenous artery ring administered at the beginning of the last resting period of 28 mins; format: functional; conditions: Oryctolagus cuniculus
# [15] = tested on: Saphenous artery; experiment: Vasorelaxant activity in nirate-tolerant Chinchilla rabbit saphenous artery ring administered at the beginning of the last resting period of 28 mins in presence of sorbide dinitrate; format: functional; conditions: Oryctolagus cuniculus
smiles,measurement,setting,value
COC(=O)N(Cc1ccc(F)cc1)c1c(N)nc(-c2nn(Cc3ccccc3F)c3ncccc23)nc1N,MEC,[1],0.7 µM
same,CLhep predicted at 1 µM,[2],40 mL/min/kg
COC(=O)N(Cc1ccccc1F)c1c(N)nc(-c2nn(Cc3ccccc3F)c3ncccc23)nc1N,MEC,[1],0.1 µM
same,CLhep predicted at 1 µM,[2],53.3 mL/min/kg
Nc1nc(-c2nn(Cc3ccccc3F)c3ncccc23)nc(N)c1N1CCOC1=O,MEC,[1],0.3 µM
same,CLhep predicted at 1 µM,[2],6.67 mL/min/kg
Nc1nc(-c2nn(Cc3ccccc3F)c3ncccc23)nc(N)c1NC(=O)OC1CCC1,MEC,[1],0.2 µM
same,"Papp A→B at 2 h, 2 µM",[3],2.3 ×10⁻⁶ cm/s
same,CLhep predicted at 1 µM,[2],23.3 mL/min/kg
same,efflux ratio,[4],25
COC(=O)Nc1c(N)nc(-c2nn(Cc3ccccc3F)c3nnccc23)nc1N,clearance,[5],63.3 mL/min/kg
same,MEC,[1],2 µM
same,CLhep predicted at 1 µM,[2],< 1.67 mL/min/kg
COC(=O)Nc1c(N)nc(-c2nc(Cc3ccccc3F)c3ncccn23)nc1N,clearance,[5],30 mL/min/kg
same,MEC,[1],1.7 µM
COC(=O)Nc1c(N)nc(-c2nc(Cc3ccccc3F)n3ncccc23)nc1N,clearance,[6],15 mL/min/kg
same,clearance,[5],15 mL/min/kg
same,Vd,[7],0.3 L/kg
same,half-life,[8],0.5 h
same,MEC,[1],0.7 µM
same,half-life,[9],1.8 h
same,bioavailability,[10],37%
same,Vd,[11],2 L/kg
same,CLhep predicted at 1 µM,[2],< 1.67 mL/min/kg
COC(=O)N(C)c1c(N)nc(-c2nn(Cc3ccccc3F)c3ncccc23)nc1N [RIOCIGUAT],clearance,[6],5 mL/min/kg
same,clearance,[5],21.7 mL/min/kg
same,Vd,[7],1.2 L/kg
same,bioavailability,[12],79%
same,half-life,[8],1.4 h
same,MEC,[1],0.03 µM
same,half-life,[9],2.4 h
same,bioavailability,[10],46%
same,Vd,[11],0.7 L/kg
same,CLhep predicted at 1 µM,[2],3.33 mL/min/kg
COC(=O)Nc1c(N)nc(-n2nc(Cc3ccccc3F)c3ncc(F)cc32)nc1N,clearance,[13],3.33 mL/min/kg
same,clearance,[5],5 mL/min/kg
same,Vd,[7],0.5 L/kg
same,bioavailability,[12],56%
same,half-life,[8],1.5 h
same,MEC,[1],0.5 µM
same,half-life,[9],4.1 h
same,bioavailability,[10],26%
same,Vd,[11],1 L/kg
same,CLhep predicted at 1 µM,[2],1.67 mL/min/kg
CCN(C(=O)OC)c1c(N)nc(-c2nn(Cc3ccccc3F)c3ncccc23)nc1N,MEC,[1],0.2 µM
same,CLhep predicted at 1 µM,[2],11.7 mL/min/kg
Nc1nc(-c2nn(Cc3ccccc3F)c3ncccc23)nc(N)c1N1C[C@H](C(F)(F)F)OC1=O,MEC,[1],0.2 µM
COC(=O)Nc1c(N)nc(-c2nn(Cc3ccccc3F)c3ncccc23)nc1N,MEC,[1],0.3 µM
same,"Papp A→B at 2 h, 2 µM",[3],7.9 ×10⁻⁶ cm/s
same,CLhep predicted at 1 µM,[2],1.67 mL/min/kg
same,efflux ratio,[4],5
O=[N+]([O-])OCC(CO[N+](=O)[O-])O[N+](=O)[O-] [NITROGLYCERIN],pIC50,[14],8.72
same,pIC50,[15],8.02
COC(=O)N(CC(F)(F)F)c1c(N)nc(-c2nn(Cc3ccccc3F)c3ncccc23)nc1N,MEC,[1],0.1 µM
same,CLhep predicted at 1 µM,[2],15 mL/min/kg
COC(=O)N(CCO)c1c(N)nc(-c2nn(Cc3ccccc3F)c3ncccc23)nc1N,MEC,[1],0.3 µM
same,CLhep predicted at 1 µM,[2],61.7 mL/min/kg
COC(=O)N(Cc1cccc(F)c1)c1c(N)nc(-c2nn(Cc3ccccc3F)c3ncccc23)nc1N,MEC,[1],0.2 µM
same,CLhep predicted at 1 µM,[2],53.3 mL/min/kg
Nc1nc(-c2nn(Cc3ccccc3F)c3ncccc23)nc(N)c1NC(=O)OCC1CC1,MEC,[1],0.2 µM
same,CLhep predicted at 1 µM,[2],23.3 mL/min/kg
CC1(C)CN(c2c(N)nc(-c3nn(Cc4ccccc4F)c4ncccc34)nc2N)C(=O)O1,MEC,[1],0.2 µM
same,CLhep predicted at 1 µM,[2],21.7 mL/min/kg
Nc1nc(-c2nn(Cc3ccccc3F)c3ncccc23)nc(N)c1NC(=O)OCC(F)(F)F,MEC,[1],0.2 µM
same,CLhep predicted at 1 µM,[2],35 mL/min/kg
CC(C)OC(=O)Nc1c(N)nc(-c2nn(Cc3ccccc3F)c3ncccc23)nc1N,MEC,[1],0.8 µM
same,CLhep predicted at 1 µM,[2],15 mL/min/kg
Nc1nc(-c2nn(Cc3ccccc3F)c3ncccc23)nc(N)c1N1C[C@@H](C(F)(F)F)OC1=O,MEC,[1],0.03 µM
same,CLhep predicted at 1 µM,[2],26.7 mL/min/kg
COC(=O)N(CC(F)F)c1c(N)nc(-c2nn(Cc3ccccc3F)c3ncccc23)nc1N,MEC,[1],0.1 µM
same,CLhep predicted at 1 µM,[2],6.67 mL/min/kg
COC(=O)Nc1c(N)nc(-n2nc(Cc3ccccc3F)c3ncccc32)nc1N,clearance,[5],16.7 mL/min/kg
same,MEC,[1],1.2 µM
same,CLhep predicted at 1 µM,[2],< 1.67 mL/min/kg
Nc1nc(-c2nn(Cc3ccccc3F)c3ncccc23)nc(N)c1NC(=O)OC1COC1,MEC,[1],2.3 µM
same,"Papp A→B at 2 h, 2 µM",[3],0.2 ×10⁻⁶ cm/s
same,CLhep predicted at 1 µM,[2],1.67 mL/min/kg
same,efflux ratio,[4],74
